Data reported in ChEMBL document CHEMBL1166011, “A bastadin with potent and selective delta-opioid receptor binding affinity from the Australian sponge Ianthella flabelliformis” (J Nat Prod, 2010).
Activity calls are given as the source filed them. No cut-off for these calls is given here.

What was measured:
[1] = Displacement of [3H]DPDPE from delta opioid receptor in guinea pig forebrain by beta plate scintillation counting; design: species or system Cavia porcellus
Summary of the method: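 Delta binding on pooled guinea pig forebrain membranes with 1 nM [3H]DPDPE, 315 µg protein, 10 µM naloxone for nonspecific binding; 90 min rt, filtration onto glass fiber B mats. Concentration-response over 11 treatment levels, 2% final DMSO. IC50 and Ki from nonlinear least-squares fitting, model testing by ANOVA.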

[2] = Displacement of [3H]DAMGO from mu opioid receptor in guinea pig forebrain by beta plate scintillation counting
[3] = Displacement of [3H]U69593 from kappa opioid receptor in guinea pig cerebellum by beta plate scintillation counting
Cavia porcellus [4] = species: Cavia porcellus; assay: Displacement of [3H]DAMGO from mu opioid receptor in guinea pig forebrain at 100 uM by beta plate scintillation counting
Summary of the method: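 Guinea pig forebrain membranes (pooled, homogenized in 50 mM Tris·HCl pH 7.4, preincubated 37 °C 45 min to strip endogenous ligands, washed). 1 nM [3H]DAMGO, 315 µg protein, nonspecific binding with 10 µM naloxone; 90 min rt. Compound at 100 µM in 2% final DMSO. Filtration onto glass fiber B mats. % activity = 100 − % control, specific binding.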

Cavia porcellus [5] = species: Cavia porcellus; assay: Displacement of [3H]U69593 from kappa opioid receptor in guinea pig cerebellum at 100 uM by beta plate scintillation counting; format: tissue-based
Summary of the method: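 Pooled guinea pig cerebellum membranes (Tris·HCl pH 7.4, endogenous ligands removed at 37 °C 45 min). 1 nM [3H]U69593, 190 µg protein, 10 µM naloxone for nonspecific binding; 90 min rt. Tested up to 100 µM, 2% final DMSO. Filtration onto glass fiber B mats presoaked in 0.01% polyethylenimine; % activity from specific binding.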

Cavia porcellus [6] = species: Cavia porcellus; assay: Selectivity for guinea pig delta opioid receptor over guinea pig mu opioid receptor
Cavia porcellus [7] = species: Cavia porcellus; assay: Selectivity for guinea pig delta opioid receptor over guinea pig kappa opioid receptor
Cavia porcellus [8] = species: Cavia porcellus; assay: Displacement of [3H]DPDPE from delta opioid receptor in guinea pig forebrain at 100 uM by beta plate scintillation counting
Summary of the method: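 Pooled guinea pig forebrain membranes, Tris·HCl pH 7.4 prep with 37 °C 45 min preincubation to remove endogenous ligands. 1 nM [3H]DPDPE, 315 µg membrane protein, 10 µM naloxone defines nonspecific binding; 90 min rt. Single 100 µM screen, 2% final DMSO. Glass fiber B filtration, scintillation counting. % activity = 100 − % control.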

SMILES	Ki [1] [nM]	Ki [2] [nM]	Ki [3] [nM]	IC50 [1] [nM]	inhibition (Cavia porcellus [4])	Activity (Cavia porcellus [5])	Selectivity ratio (Cavia porcellus [6])	Selectivity ratio (Cavia porcellus [7])	inhibition (Cavia porcellus [8]) [%]
C=CCN1CC[C@]23c4c5ccc(O)c4O[C@H]2C(=O)CC[C@@]3(O)[C@H]1C5 [NALOXONE]	30	3.9	2.6						
O=C1NCC(O)c2ccc(c(Br)c2)Oc2cc(ccc2O)CCNC(=O)/C(=N/O)C(O)c2cc(Br)c(c(Br)c2)Oc2cc(cc(Br)c2OS(=O)(=O)O)C/C1=N\O (stereo not given) [BASTADIN 26]	100			206	inactive	inactive	> 1000	> 1000	
O=C1N/C=C/c2ccc(c(Br)c2)Oc2cc(ccc2OS(=O)(=O)O)CCNC(=O)/C(=N/O)Cc2cc(Br)c(c(Br)c2)Oc2cc(cc(Br)c2O)C/C1=N\O					57%	inactive			87
O=C1N/C=C/c2ccc(c(Br)c2)Oc2cc(ccc2OS(=O)(=O)O)CCNC(=O)/C(=N/O)C(O)c2cc(Br)c(c(Br)c2)Oc2cc(cc(Br)c2O)C/C1=N\O (stereo not given)					39%	inactive			86
